Compound activity as filed in PubChem.
Rows were chosen to be rich in hits. Some 2.5% of all compounds tested hit in one or more screens of this group.
EP2 antag: inhibitors of human EP2 prostaglandin E2 receptor. P43116. hit rate 0.52% among 260,000. inhibition, % at 25 µM. AID 1422. C6 glioma cells expressing human EP2, cAMP TR-FRET; cells stimulated with saturating PGE2;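 active means percent inhibition above 40 after rounding to a whole number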;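 further: rat C6 glioma host cells with rolipram phosphodiesterase inhibitor present; the protocol text gives 20 µM as final concentration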
Target sequence (P43116 whole entry, looked up): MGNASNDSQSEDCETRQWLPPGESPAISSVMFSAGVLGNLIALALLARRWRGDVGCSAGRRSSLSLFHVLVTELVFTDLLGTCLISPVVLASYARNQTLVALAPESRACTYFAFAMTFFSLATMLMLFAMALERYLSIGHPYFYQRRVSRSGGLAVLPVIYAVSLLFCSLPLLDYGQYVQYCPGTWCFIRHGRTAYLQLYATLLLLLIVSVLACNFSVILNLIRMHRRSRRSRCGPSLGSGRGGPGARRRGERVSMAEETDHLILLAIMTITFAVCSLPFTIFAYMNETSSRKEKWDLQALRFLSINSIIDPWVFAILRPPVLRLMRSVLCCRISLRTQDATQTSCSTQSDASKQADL
HKDC1 inh: inhibitors of human hexokinase HKDC1; hit rate 0.16% among 340,000; inhibition, % at 20 µM; recombinant HKDC1, G6PDH/diaphorase resazurin coupled fluorescence; Q2TB90;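 active means inhibition above about 35% when tested at 20 µM, limit read from the data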
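Assay system – recombinant HKDC1 (HK5) hexokinase enzyme, produced in-house · Input – HKDC1 at 5 µg/mL · Reagent – glucose plus 1 mM ATP as hexokinase substrates · Timing – 90 min reaction incubation at room temperature, dark · Measured by – G6PDH/diaphorase-coupled fluorescence, 1 mM NADP, 100 µM resazurin, 525/613 nm · Benchmarks – DMSO-enzyme wells negative, buffer-substituted wells positive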
TbHK1 inh: T. brucei hexokinase 1 inhibition; recombinant TbHK1, G6PDH-coupled NADH A340; inhibition, % at 10 µM; hit rate 0.11% among 220,000; AID 1430;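 active means inhibition of 50% or more in the single-dose primary screen; inactive means inhibition below 50%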
EP2 modulator: EP2 receptor (human) modulation | hit rate 0.83% among 260,000 | induction, % at 25 µM | P43116 | EP2-expressing cells, cAMP HTRF FRET, PGE2 co-stimulation;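 active means compounds whose cAMP rise, as percent of the full-agonist control response, exceeds 60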;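 further: rat C6 glioma line stably carrying human EP2 under a CMV promoter; the protocol text gives 20 µM as final concentration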
PfG6PD inh: PfG6PD (Plasmodium falciparum) enzyme inhibition. PfGluPho enzyme, NADPH resazurin-diaphorase fluorescence. inhibition, % at 20 µM. AID 504690. hit rate 0.78% among 350,000;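 active means inhibition reaching at least a set limit at 20 µM in the primary screen, cut at about 59% in these data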
PHOSPHO1 inh: inhibitors of human PHOSPHO1 phosphatase; Q8TCT1; recombinant PHOSPHO1, absorbance phosphatase assay; inhibition, % at 13.3 µM; hit rate 1.1% among 290,000; AID 1565; in the data active means inhibition above about 60%
Target sequence (Q8TCT1 whole entry, looked up): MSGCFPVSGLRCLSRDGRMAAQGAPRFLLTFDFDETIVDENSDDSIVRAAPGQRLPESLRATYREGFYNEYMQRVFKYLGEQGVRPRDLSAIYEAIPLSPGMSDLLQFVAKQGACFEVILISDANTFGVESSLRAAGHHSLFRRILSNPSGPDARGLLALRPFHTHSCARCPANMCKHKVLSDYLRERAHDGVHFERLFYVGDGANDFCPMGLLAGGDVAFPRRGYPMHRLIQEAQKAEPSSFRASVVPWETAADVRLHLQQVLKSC
EP2 cAMP induct: human EP2 receptor cAMP induction, negative in counter-screens; shares compounds with EP2 modulator; C6 glioma EP2 cells, cAMP HTRF induction; plus low (about EC15) PGE2 agonist; calls only at 20 µM (by protocol); hit rate 47% among 1,300; AID 1080;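 active means cAMP induction above 50% in the main assay while under 30% in all four parallel counter assays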;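 further: rat C6 glioma cells stably expressing human EP2 receptor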
Each line names hits and unclear results; the compound was inactive in the other large screens (follow-up assays come after a bar, where shown); ! = repeats disagree.

Nc1cc(-c2ccco2)nn(CC(=O)Nc2ccc(F)c(F)c2)c1=O	none (no result: HKDC1 inh, TbHK1 inh, PfG6PD inh, PHOSPHO1 inh)
Cc1noc(C)c1CSc1ncnc2sc3c(c12)CCC3	EP2 modulator 68 (no result: HKDC1 inh, PfG6PD inh) | EP2 cAMP induct inactive
Cc1ccc(S(=O)(=O)c2c(C)nn(-c3ccccc3)c2OC(=O)c2ccco2)cc1	EP2 modulator 67 | EP2 cAMP induct inactive
CCOc1ccc(C(=O)N(C)CC2COc3ccccc3O2)cc1 (stereo not given)	none (no result: HKDC1 inh, TbHK1 inh, PfG6PD inh, PHOSPHO1 inh)
C#CCOCCOCCOCCNc1nc(N2CCN(C(=O)[C@H](CCCCN)n3cc(CC(C)O)nn3)CC2)nc(N2CCN(C(=O)[C@H](Cc3ccc(O)cc3)n3cc(CCO)nn3)CC2)n1 (stereo not given in full)	none (no result: EP2 antag, TbHK1 inh, EP2 modulator, PHOSPHO1 inh)
Cc1cc(C)n2nc(SCC(=O)Nc3ccccc3)nc2n1	none
CC(=O)Nc1nnc(CCN2CCCCC2)s1	EP2 modulator 72 | EP2 cAMP induct inactive
CC(C)=CCC/C(C)=C/CC/C(C)=C/CSc1ccccc1C(=O)O	EP2 modulator 73 (no result: HKDC1 inh, TbHK1 inh, PfG6PD inh, PHOSPHO1 inh) | EP2 cAMP induct inactive
CN(/N=C/C=C/c1ccccc1)C1=NS(=O)(=O)c2ccccc21	EP2 modulator 82 | EP2 cAMP induct active
COC(=O)c1c(-c2ccc(F)cc2)csc1NC(=O)C1CCCO1 (stereo not given)	EP2 modulator 65.6 | EP2 cAMP induct inactive
COc1ccc(-n2c(COc3cccc4ccccc34)nnc2SCC(=O)NCc2ccco2)cc1	EP2 modulator 66 | EP2 cAMP induct inactive
CC(/C=C1\SC(=S)N(C(C(=O)O)C(C)C)C1=O)=C\c1ccccc1 (stereo not given)	EP2 modulator 61 | EP2 cAMP induct active
N#Cc1c(-c2ccco2)nc(SCc2ccc(F)cc2)[nH]c1=O	EP2 modulator 75 (no result: EP2 antag) | EP2 cAMP induct inactive
Cc1noc(C)c1CSc1nc2sc3c(c2c(=O)n1C)CCCC3	EP2 modulator 63 | EP2 cAMP induct inactive
CSc1nc(NCc2ccco2)c2ccccc2n1	EP2 modulator 65 | EP2 cAMP induct inactive
CCC(=O)N(CCC(c1ccccc1)c1ccco1)Cc1cccs1 (stereo not given)	none
NC(=O)c1cc(N2C(=O)C=CC2=O)ccc1Cl	none
Fc1ccc(Oc2nc(-c3ccccn3)nc3ccccc23)cc1	none
Cc1ccc(C)c2[nH]c(=O)c(CN(Cc3cccnc3)C(=S)NC3CCCCC3)cc12	none (no result: HKDC1 inh, TbHK1 inh, PfG6PD inh, PHOSPHO1 inh)
S=c1[nH]nc(C2CCCCC2)n1/N=C/c1ccc(Br)cc1	none (no result: EP2 antag, TbHK1 inh, EP2 modulator)
CCOC(=O)c1c(NC(=O)Cn2nnc3ccccc32)sc2c1CCC(C)C2 (stereo not given)	none | EP2 cAMP induct inactive
O=S(=O)(c1cccc(C(F)(F)F)c1)N1c2ccccc2-n2cccc2[C@H]1c1cccnc1	none (no result: HKDC1 inh, TbHK1 inh, PfG6PD inh, PHOSPHO1 inh) | EP2 cAMP induct active
c1ccc(-c2cc(-c3ccc(N4CCOCC4)cc3)nc3ccccc23)cc1	none
CCOC(=O)c1c(NC(=O)COC(=O)Cn2c(C)nc3ccccc32)sc2c1CCCC2	none | EP2 cAMP induct active
Cc1cc(C(=O)NCC(c2ccco2)N(C)C)no1 (stereo not given)	EP2 modulator 71.0 | EP2 cAMP induct inactive
CCn1c2c(c3cc(OCC(C)C)ccc31)CCCC2=O	EP2 modulator 74.5 | EP2 cAMP induct active
CC1=CC(C)(C)N(C(=O)c2ccccc2)c2ccc(C)cc21	none (no result: EP2 antag)
CN(C)c1ncc(S(=O)(=O)c2ccccc2)c(-c2ccccc2Cl)n1	EP2 modulator 66 | EP2 cAMP induct active
CCc1cccc(CC)c1NC(=O)CN1CCC(c2nc3ccccc3s2)CC1	none (no result: HKDC1 inh, TbHK1 inh, PfG6PD inh, PHOSPHO1 inh)
CCCC(c1nnnn1CC1CCCO1)N(Cc1cccs1)Cc1cc2cc(C)ccc2[nH]c1=O (stereo not given)	none (no result: HKDC1 inh, TbHK1 inh, PfG6PD inh, PHOSPHO1 inh)
O=C(COc1ccccc1)NCc1nnc2c3ccccc3c(-c3ccccc3)nn12	none
CCn1c(-c2cc(-c3ccc(C)cc3)nc3ccccc23)n[nH]c1=S	none
COc1ccc2c(-c3ccccc3)cc(N3CCOCC3)nc2c1	EP2 modulator 77 | EP2 cAMP induct active
N#CC1=C(S)N(c2ccc(F)cc2)C2(CCCCC2)NC1=O	none
Cc1ccc(S(=O)(=O)c2c(C)nn(-c3ccccc3)c2OC(=O)c2ccc(Br)o2)cc1	none
c1ccc(-c2nnc(-c3ccccc3)o2)cc1	none
Cn1nc(CC(=O)NN2C(=O)/C(=C/c3ccc(Cl)cc3)SC2=S)c2ccccc2c1=O	none (no result: HKDC1 inh, TbHK1 inh, PfG6PD inh, PHOSPHO1 inh)
Cc1ccc2nc(Nc3ccc4[nH]c(=O)[nH]c4c3)c(-n3nc(C)cc3C)nc2c1	EP2 modulator 85.8 | EP2 cAMP induct inactive
CCCc1cc(C(=O)OC)c(NC(=O)c2cc(C)on2)s1	none | EP2 cAMP induct active
COc1ccc(-c2cc(C(F)(F)F)nc(NCc3ccco3)n2)cc1OC	EP2 modulator 67 | EP2 cAMP induct active
CC(=O)c1cc(C#N)c(SCc2ccccc2)nc1C	EP2 modulator 72 | EP2 cAMP induct active
O=c1nc(-c2ccccc2)cc(-c2ccccc2)[nH]1	EP2 modulator 65 | EP2 cAMP induct inactive
c1ccc(Cc2nnc(Sc3ccccc3)c3ccccc23)cc1	EP2 modulator 69 | EP2 cAMP induct inactive
CSc1nc(Oc2ccc(F)cc2)c2ccccc2n1	EP2 modulator 67.7 | EP2 cAMP induct active
Cc1cc(C)c(C#N)c(Oc2ccccc2Br)n1	EP2 modulator 70 | EP2 cAMP induct inactive
CN1[C@H](C(=O)N2CCCc3ccccc32)C[C@H](c2cccs2)NS1(=O)=O	none (no result: EP2 antag, HKDC1 inh, TbHK1 inh, PfG6PD inh, PHOSPHO1 inh)
CCOC(=O)c1[nH]c(=S)n(-c2ccccc2)c1C(=O)OCC	none (no result: EP2 antag, HKDC1 inh, TbHK1 inh, EP2 modulator, PHOSPHO1 inh)
Cc1ccc2c(c1)N(Cc1cccc(Cl)c1)C(=O)c1cccnc1O2	EP2 modulator 71 | EP2 cAMP induct active
Cc1ccc(CN2C(=O)/C(=C\c3ccc(C(=O)NCc4cccnc4)cc3)Oc3ccccc32)cc1	EP2 modulator 85 (no result: HKDC1 inh, PfG6PD inh) | EP2 cAMP induct active
Cn1c(=O)[nH]c(=O)c2c1nc(N1CCCC1)n2Cc1cccc2ccccc12	none (no result: HKDC1 inh, TbHK1 inh, PfG6PD inh, PHOSPHO1 inh)
COc1nc(-c2ccncc2)nc2ccccc12	none
Cc1cc2c(cc3c(=O)n(CC(=O)NCC(C)c4ccccc4)nc(C)n32)s1 (stereo not given)	none (no result: EP2 antag, HKDC1 inh, TbHK1 inh, PfG6PD inh, PHOSPHO1 inh)
CCOC(=O)c1ccccc1NC1c2ccccc2C(=O)N1c1cc(C)ccn1 (stereo not given)	EP2 modulator 69 | EP2 cAMP induct active
O=C(O)/C=C/C(O)c1ccc(Cl)cc1 (stereo not given)	EP2 modulator 79.3 (no result: TbHK1 inh, PHOSPHO1 inh) | EP2 cAMP induct inactive
Cn1c(N2CCC(C(=O)Nc3ccc(F)cc3F)CC2)nc2ccccc21	none (no result: EP2 antag, HKDC1 inh, TbHK1 inh, PfG6PD inh, PHOSPHO1 inh)
CCc1ccccc1NC(=O)C1CC(=O)N(c2ccc(OC)cc2)C1 (stereo not given)	none (no result: HKDC1 inh, TbHK1 inh, PfG6PD inh, PHOSPHO1 inh)
O=C(CN1C(=O)/C(=C\c2ccccc2Cl)Oc2ccccc21)NCc1cccnc1	none
